From ChEMBL document CHEMBL4673376 (Bioorg Med Chem Lett, 2021) come the findings set out here.

Test [1] addresses T1, Maltase-glucoamylase (Homo sapiens, UniProt O43451). Kind of test: Inhibition of human intestinal maltase. The test is classed as tissue-based, Intestine. The gist of the method: (§1)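 Enzyme preparations came from small intestine tissue (rat or human, as the line states). Inhibition is reported as IC50.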
Test [2] is described as follows: Inhibition of rat intestinal isomaltase. It is filed as tissue-based, Intestine. The gist of the method:
as §1

Test [3] in a line: Inhibition of rat intestinal sucrase. It is filed as tissue-based, Intestine. The method, boiled down:
as §1

The nature of test [4]: Inhibition of rat intestinal maltase. It is filed as tissue-based, Intestine. The gist of the method:
as §1

The target of test [5] is T1, Maltase-glucoamylase. Kind of test: Inhibition of recombinant human maltase-glucoamylase using p-nitrophenyl-alpha-D-glucopyranoside as substrate incubated for 35 mins by microtiter plate reader analysis.
Test [6] addresses T1, Maltase-glucoamylase. Kind of test: Inhibition of human intestinal maltase using maltose as substrate incubated for 30 mins and immediately heated for 2 mins by glucose oxidase method. It is filed as tissue-based, Intestine. The method, boiled down: as §1
Test [7] is described as follows: Inhibition of rat intestinal isomaltase using isomaltose as substrate incubated for 30 mins and immediately heated for 2 mins by glucose oxidase method. The test is classed as tissue-based, Intestine. The gist of the method: as §1
Test [8] can be described thus: Inhibition of rat intestinal sucrase using sucrose as substrate incubated for 30 mins and immediately heated for 2 mins by glucose oxidase method. It is filed as tissue-based, Intestine. The method, boiled down:
as §1

The nature of test [9]: Inhibition of rat intestinal maltase using maltose as substrate incubated for 30 mins and immediately heated for 2 mins by glucose oxidase method. The test is classed as tissue-based, Intestine. The method, boiled down:
as §1

pIC50, pKi: −log10 of the molar value.

T1 sequence (O43451 whole entry): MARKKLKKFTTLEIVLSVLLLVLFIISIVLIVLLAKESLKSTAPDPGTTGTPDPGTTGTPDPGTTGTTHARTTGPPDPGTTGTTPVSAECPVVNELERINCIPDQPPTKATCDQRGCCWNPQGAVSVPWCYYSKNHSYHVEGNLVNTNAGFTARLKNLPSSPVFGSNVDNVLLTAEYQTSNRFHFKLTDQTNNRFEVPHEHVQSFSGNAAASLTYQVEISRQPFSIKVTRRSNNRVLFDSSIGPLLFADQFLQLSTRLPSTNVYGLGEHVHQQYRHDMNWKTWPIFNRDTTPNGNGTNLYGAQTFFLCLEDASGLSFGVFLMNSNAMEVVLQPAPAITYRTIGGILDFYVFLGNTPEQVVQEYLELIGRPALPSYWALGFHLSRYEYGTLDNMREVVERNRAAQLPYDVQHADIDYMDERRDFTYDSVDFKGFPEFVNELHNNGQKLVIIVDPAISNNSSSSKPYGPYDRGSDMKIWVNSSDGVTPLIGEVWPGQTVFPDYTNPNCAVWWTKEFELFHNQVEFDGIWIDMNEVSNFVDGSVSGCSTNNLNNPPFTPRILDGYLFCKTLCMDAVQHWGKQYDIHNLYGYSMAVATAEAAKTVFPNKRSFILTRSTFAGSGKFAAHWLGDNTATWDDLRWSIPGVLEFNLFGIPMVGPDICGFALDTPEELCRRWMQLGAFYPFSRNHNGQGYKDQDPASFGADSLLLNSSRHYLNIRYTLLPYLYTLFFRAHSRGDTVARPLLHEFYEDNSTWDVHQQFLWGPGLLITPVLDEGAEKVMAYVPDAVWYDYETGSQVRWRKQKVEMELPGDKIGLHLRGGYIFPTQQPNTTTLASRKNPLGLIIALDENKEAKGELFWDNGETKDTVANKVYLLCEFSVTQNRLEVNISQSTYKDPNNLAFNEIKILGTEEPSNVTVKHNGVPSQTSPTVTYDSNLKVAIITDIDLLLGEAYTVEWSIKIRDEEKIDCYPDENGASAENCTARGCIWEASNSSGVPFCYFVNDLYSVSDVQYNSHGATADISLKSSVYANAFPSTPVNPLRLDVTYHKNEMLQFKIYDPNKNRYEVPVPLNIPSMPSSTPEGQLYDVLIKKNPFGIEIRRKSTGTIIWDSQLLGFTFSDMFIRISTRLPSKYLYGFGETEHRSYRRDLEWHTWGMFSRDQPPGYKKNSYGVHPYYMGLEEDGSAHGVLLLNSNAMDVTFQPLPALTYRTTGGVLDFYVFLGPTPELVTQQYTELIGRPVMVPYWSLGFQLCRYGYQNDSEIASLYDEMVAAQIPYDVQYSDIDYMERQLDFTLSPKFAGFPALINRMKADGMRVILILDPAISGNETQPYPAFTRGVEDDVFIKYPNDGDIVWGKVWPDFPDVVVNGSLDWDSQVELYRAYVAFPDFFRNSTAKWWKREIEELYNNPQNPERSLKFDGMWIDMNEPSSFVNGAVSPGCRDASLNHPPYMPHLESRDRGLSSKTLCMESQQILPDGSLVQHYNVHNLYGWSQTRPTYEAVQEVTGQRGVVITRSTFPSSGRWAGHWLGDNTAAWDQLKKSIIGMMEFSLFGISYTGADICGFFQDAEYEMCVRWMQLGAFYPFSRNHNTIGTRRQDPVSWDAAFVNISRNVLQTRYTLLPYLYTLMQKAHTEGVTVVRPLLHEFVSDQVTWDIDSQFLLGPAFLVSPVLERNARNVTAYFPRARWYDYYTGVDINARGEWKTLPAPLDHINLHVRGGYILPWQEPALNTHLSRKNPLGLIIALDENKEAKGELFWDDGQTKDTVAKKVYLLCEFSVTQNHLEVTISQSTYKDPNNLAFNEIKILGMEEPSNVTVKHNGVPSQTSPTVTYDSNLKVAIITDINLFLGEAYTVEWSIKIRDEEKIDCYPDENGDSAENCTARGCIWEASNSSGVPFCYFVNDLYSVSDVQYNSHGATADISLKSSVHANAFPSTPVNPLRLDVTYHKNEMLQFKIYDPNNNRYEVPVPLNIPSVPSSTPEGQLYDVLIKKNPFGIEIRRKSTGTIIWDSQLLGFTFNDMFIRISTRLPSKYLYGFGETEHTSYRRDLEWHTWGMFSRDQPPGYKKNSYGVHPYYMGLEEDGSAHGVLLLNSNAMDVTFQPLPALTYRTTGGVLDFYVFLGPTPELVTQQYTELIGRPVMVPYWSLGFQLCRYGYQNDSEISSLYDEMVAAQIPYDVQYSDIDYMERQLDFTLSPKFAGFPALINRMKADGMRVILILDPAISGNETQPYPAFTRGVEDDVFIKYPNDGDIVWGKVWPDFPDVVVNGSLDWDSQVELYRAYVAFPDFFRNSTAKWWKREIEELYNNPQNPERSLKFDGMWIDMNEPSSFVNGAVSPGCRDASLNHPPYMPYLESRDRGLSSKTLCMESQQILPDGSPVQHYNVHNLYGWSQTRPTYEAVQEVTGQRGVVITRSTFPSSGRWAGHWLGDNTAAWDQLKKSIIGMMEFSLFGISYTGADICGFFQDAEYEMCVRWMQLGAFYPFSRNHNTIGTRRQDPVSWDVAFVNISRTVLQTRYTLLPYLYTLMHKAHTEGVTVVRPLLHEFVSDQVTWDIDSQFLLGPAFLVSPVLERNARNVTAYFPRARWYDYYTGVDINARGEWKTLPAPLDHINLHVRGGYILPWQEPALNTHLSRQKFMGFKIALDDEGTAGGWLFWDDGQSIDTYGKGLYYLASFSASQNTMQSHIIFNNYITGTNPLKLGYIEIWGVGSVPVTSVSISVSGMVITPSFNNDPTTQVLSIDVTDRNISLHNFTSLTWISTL

What is called pIC50 is the IC50 on a negative log10 scale, so that one unit is a factor of ten. A low value points to a large IC50. `CCCCCC[C@@H](O)[C@H](OS(=O)(=O)[O-])[C@H](O)C[S@+]1C[C@@H](O)[C@H](O)[C@H]1CO`: the pIC50 was 5.77 in test [1], 5.32 in test [2], 6.54 in [3] and 5.11 in test [4].

In general, pKi refers to the Ki on a negative log10 scale, so that one unit is a factor of ten. As for `CCCCCCCCCCCCCC[S@+]1C[C@@H](O)[C@H](O)[C@H]1CO`, the negative logarithm of the Ki (pKi) in test [5] is 5.22.

On to `CCC[C@@H](O)[C@H](OS(=O)(=O)[O-])[C@H](O)C[S@+]1C[C@@H](O)[C@H](O)[C@H]1CO`, for which the pIC50 in [1] was 5.32; in [2], 5.54; in test [3], 6.14; in [4] it was 5.27.

As for `CCCCCCCC[C@@H](O)[C@H](O)[C@H](O)C[S@+]1C[C@@H](O)[C@H](O)[C@H]1CO`, the pIC50 in [1] is 5.70; in test [2], 6.40; in test [3] it was 6.42; in test [4], 5.60.

With `CCC[C@@H](O)[C@H](O)[C@H](O)C[S@+]1C[C@@H](O)[C@H](O)[C@H]1CO`, the pIC50 was 5.30 in [1], 6.31 in [2], 5.85 in test [3] and 5.32 in test [4].

In the case of `CCCCCCCCCC[C@@H](O)[C@H](OS(=O)(=O)[O-])[C@H](O)C[S@+]1C[C@@H](O)[C@H](O)[C@H]1CO`, the pIC50 was 5.82 in test [1], 5.36 in [2], 6.77 in [3] and 5.20 in test [4].

As for `CCCCCCCC[C@@H](O)[C@H](OS(=O)(=O)[O-])[C@H](O)C[S@+]1C[C@@H](O)[C@H](O)[C@H]1CO`, the pIC50 in test [1] was 5.92; in test [2], 5.27; in test [3] it was 6.82; in [4], 5.14.

In the case of `CCCC[S+]1C[C@@H](O)[C@H](O)[C@H]1CO` (single isomer, unassigned), the pKi in [5] was 4.49.

In the case of `C[C@H]1O[C@H](O[C@H]2[C@H](O)[C@@H](O)[C@@H](O[C@H]3[C@H](O)[C@@H](O)C(O)O[C@@H]3CO)O[C@@H]2CO)[C@H](O)[C@@H](O)[C@@H]1N[C@H]1C=C(CO)[C@@H](O)[C@H](O)[C@H]1O` (stereo partly specified) [ACARBOSE], the values for the pIC50 in test [2], in [3] and in [4] were 3.19, 5.82 and 5.77, respectively.

Turning to `[O-][C@@H](CO)[C@H](O)C[S@+]1C[C@@H](O)[C@H](O)[C@H]1CO` [NEOSALACINOL], the pIC50 is 5.05 in [6], 6.52 in test [7], 5.89 in [8] and 5.10 in test [9].

As to `O=S(=O)([O-])O[C@@H](CO)[C@H](O)C[S@+]1C[C@@H](O)[C@H](O)[C@H]1CO` [SALACINOL], the pIC50 was 5.89 in test [7], 5.80 in test [8] and 5.28 in test [9].
